Only some compounds are listed: those with a hit (about 1.8% of all), similar ones and a draw of the others.
DAGLB inh: blocks human DAGLB lipase activity. hit rate 0.059% among 340,000. inhibition, % at 5.17 µM. Q8NCG7. HEK293T DAGLB membrane lysate, EnzChek fluorogenic substrate. AID 504411; in the data active = inhibition above about 34%
Target sequence (Q8NCG7 whole entry, looked up): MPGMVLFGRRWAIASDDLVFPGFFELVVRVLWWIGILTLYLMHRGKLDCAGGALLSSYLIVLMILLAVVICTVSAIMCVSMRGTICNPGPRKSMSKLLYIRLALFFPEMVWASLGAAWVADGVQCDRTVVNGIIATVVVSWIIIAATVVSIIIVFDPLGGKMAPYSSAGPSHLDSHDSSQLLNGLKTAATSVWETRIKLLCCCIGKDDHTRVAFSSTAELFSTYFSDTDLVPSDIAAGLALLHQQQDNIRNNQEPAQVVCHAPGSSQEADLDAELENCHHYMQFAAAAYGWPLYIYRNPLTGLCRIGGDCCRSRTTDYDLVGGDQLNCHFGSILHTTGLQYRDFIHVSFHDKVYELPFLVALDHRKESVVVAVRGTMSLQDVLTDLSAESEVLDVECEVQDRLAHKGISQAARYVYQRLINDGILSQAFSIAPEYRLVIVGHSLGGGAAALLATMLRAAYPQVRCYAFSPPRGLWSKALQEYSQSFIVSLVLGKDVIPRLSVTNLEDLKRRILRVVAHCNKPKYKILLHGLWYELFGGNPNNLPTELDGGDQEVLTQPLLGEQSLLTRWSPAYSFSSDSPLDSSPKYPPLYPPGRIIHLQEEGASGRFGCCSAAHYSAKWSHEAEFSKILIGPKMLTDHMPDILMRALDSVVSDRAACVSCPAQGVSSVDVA
SKN-1 block: inhibitors of C. elegans SKN-1 | C. elegans VP596 Pgst-4::GFP/RFP ratio, acrylamide-induced, 24 h | inhibition, % at 21.8 µM | hit rate 0.49% among 360,000;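 active = interference check ratio from 0.5 to 1.5 plus GFP to RFP signal ratio inhibition reaching or exceeding a fixed threshold, cut at about 30% in these data, passing the limit was not always enough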
Ecoli rRNA inh: inhibits bacterial ribosomal RNA function over humanized ribosomes; hit rate 1.6% among 350,000; GFP signal change (wild-type ribosome), % (no concentration beside the values); E. coli WT GFP vs humanized-ribosome RFP mutants, fluorescence, 24 h; stronger effect = lower value; DMSO median 0, no signal -100; AID 720706;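 active = significant combined selectivity score with lowered wild-type GFP, culture density cut under 30%, mutant RFP and density less affected; inactive = any of these conditions unmet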
MT1-MMP act inh: inhibitors of human MT1-MMP activation | GFP/RFP ratio change, % at 20 µM | P50281 | HT1080 RFP-PRO-GFP cells, GFP/RFP ratio fluorescence, overnight; percent of plate control window, DMSO zero | hit rate 0.061% among 360,000;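 active = GFP/RFP ratio change of at least 30% with cell ATP level not reduced by more than half and red fluorescence within 50% of control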
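system = RFP-PRO-GFP reporter HT1080 cells | dosing = 20 µM single dose, 1% DMSO | timing = overnight cell settling, then overnight compound exposure, 37 °C, 5% CO2 | read-out basis = GFP/RFP fluorescence ratio | controls = DMSO and RFP-L50D-GFP cell wells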
Cneo AK release: Cryptococcus neoformans lysis via adenylate kinase release; C. neoformans lysis, adenylate kinase release luminescence, 4 h; normalised: neutral wells 0, clomiphene wells 100; lysis activity, % at 15 µM; hit rate 0.2% among 360,000; AID 651654;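 active = mean lysis activity across replicates of at least 80%, whatever share of replicates individually reach that level; inactive = mean lysis activity below 80%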
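Schedule: static 4 h at 37 °C with compound, 1 h detection; system: C. neoformans cells; benchmarks: Clomiphene as positive control; buffer or medium: fresh YPD medium; measure: luminescence rise reflecting yeast cell lysis; measured by: luminescent adenylate kinase detection reagent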
hiPSC survival: increases survival of single human iPS cells; hiPSC single-cell survival, ATPlite luminescence; 100% = ROCK inhibitor wells, 0% = DMSO; survival enhancement, % at 20 µM; hit rate 0.044% among 360,000; in the data active = survival enhancement above about 18%;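 note: cells exposed to compounds for 16 hours before the ATP read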
HepG2 cytotox: kills or reduces viability of HepG2 cells; AID 743480; activity change, negative = cytotoxicity, unspecified at 26 µM; shares compounds with Ecoli rRNA inh; 30 tested, under 10 active; ATP luminescence, 72 h;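 active = compounds whose fitted half-maximal signal-loss concentration is at most twice their highest valid dose; inconclusive = flat curve with 30 to 70% signal loss, or poor fit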
AID977621: growth inhibition of wild-type GFP E. coli, dose response, H69 mutant RFP, cherry-pick; activity change, negative = inhibition at 50 µM; 1,900 tested, under 10 active; E. coli wild-type GFP strain growth, fluorescence, 24 h; shares compounds with Ecoli rRNA inh;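 active = Wild-type ribosome reporter drop at least double the humanized mutant ribosome reporter drop, growth loss under a set limit; inconclusive = no clear call, values can overlap the other calls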;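 note: wild-type GFP and H69 mutant RFP strains grown together 50/50 in each well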
AID977628: E. coli growth inhibition, wild-type GFP versus h24 humanized RFP strain, dose response, h24 mutant RFP vs wild-type GFP, cherry-pick; shares compounds with Ecoli rRNA inh; E. coli WT GFP strain growth, fluorescence, 24 h; activity change, negative = inhibition at 50 µM; 1,900 tested, under 10 active; AID 977628;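 active = compound lowering the normal-ribosome reporter at least twice as much as the humanized-ribosome reporter, growth loss under a set limit; inconclusive = no clear call, values can overlap the other calls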;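 note: wild-type GFP and h24 humanized RFP strains co-cultured 1 to 1 per well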
Numbers stand for hits; – = inactive; ? = inconclusive; · = no result given; ! = a repeat was not active.

SMILES | DAGLB inh | SKN-1 block | Ecoli rRNA inh | MT1-MMP act inh | Cneo AK release | hiPSC survival | AID977621 | AID977628 | others
Cc1cc(C)nc(SCCC(=O)Nc2ccccc2Cl)n1 | – | – | -18 | – | · | – | · | –
Cc1cc(C)c(OCCNC(=O)c2ccccc2Sc2ccccc2C#N)c(C)c1 | – | – | -25.0 | – | · | – | · | · | HepG2 cytotox=–
c1ccc(-c2sc3ccccc3c2-c2ccc(OCCN3CCCCC3)cc2)cc1 | – | – | -17 | – | – | – | – | –
O=C(c1ccccc1)c1ccccc1 | – | – | – | – | – | – | · | ·
Cc1ccnc(NS(=O)(=O)c2ccc(NC(=O)c3ccc4c(c3)OCCO4)cc2)n1 | – | – | -23 | – | · | – | – | –
Cc1ccc(S(=O)(=O)N(C)C[C@@H]2Oc3ccc(NS(=O)(=O)c4ccc(Cl)cc4)cc3CC(=O)N([C@H](C)CO)C[C@H]2C)cc1 | · | · | – | · | – | · | · | ·
Cc1ccccc1CSc1nnc(-c2ccncc2)o1 | – | – | -18.9 | – | – | – | · | ?
CCC(=O)N1CC2(CN(Cc3cccnc3)C2)c2c(n(C)c3cc(OC)ccc23)[C@H]1CO | · | · | – | · | · | · | · | ·
CN(C)C(=O)C[C@H]1C=C[C@H](NC(=O)C2CCC2)[C@@H](CO)O1 | · | · | – | · | – | · | · | ·
O=C1c2ccccc2C(=O)N1CCc1c[nH]c2ccccc12 | – | – | -21 | – | · | – | – | ·
CCOC(=O)c1c(CS(=O)(=O)c2ccccc2)n(C)c2cc(Br)c(O)c(CN(C)C)c12 | – | – | – | – | · | – | · | ·
O=[N+]([O-])c1ccc(N/N=C/c2c[nH]c3ccccc23)cc1 | – | – | · | – | – | – | · | ·
Cc1ccc(S(=O)(=O)N(C)C[C@H]2OCCCC[C@H](C)Oc3ccc(NC(=O)c4ccccc4)cc3C(=O)N([C@@H](C)CO)C[C@H]2C)cc1 | · | · | – | · | – | · | · | ·
COc1ccc(-c2cc(C(=O)Nc3ccc(C(N)=O)cc3)c3ccccc3n2)cc1OC | – | – | -26 | – | · | – | – | –
C[C@@H]1CN([C@@H](C)CO)S(=O)(=O)c2ccc(/C=C/c3ccccc3)cc2O[C@@H]1CN(C)C(=O)CN1CCOCC1 | · | · | – | · | – | · | · | ·
CCCCNC(=O)c1onc(CSc2cc(C)cc(C)c2)c1C(=O)O | – | – | -29.2 | – | – | – | – | ·
O=C(O)CSc1nc2ccccc2n1C1CCCCC1 | – | – | -22.2 | – | · | – | – | ·
COc1ccc(NC(=O)N(C)C[C@H]2Oc3c(NC(=O)Nc4ccc(F)cc4)cccc3C(=O)N([C@H](C)CO)C[C@@H]2C)cc1 | · | · | – | · | – | · | · | ·
CCCCC(CC)C(=O)NCc1ccccc1OC (stereo not drawn) | – | – | · | – | – | – | · | ·
C[C@H](CO)N1C[C@H](C)[C@@H](CN(C)Cc2ccc(C(F)(F)F)cc2)Oc2ccc(NC(=O)CCN3CCOCC3)cc2CC1=O | · | · | – | · | – | · | · | ·
CN1CCN(C(=O)C[C@@H]2CC[C@H]3[C@H](COc4ccc(NC(=O)c5cscn5)cc4C(=O)N3C)O2)CC1 | · | · | – | · | – | · | · | ·
NS(=O)(=O)c1ccc(NC(=O)c2cc(Cl)sc2Cl)cc1 | – | – | -25 | – | – | – | – | –
O=C(Nc1cccc(S(=O)(=O)N2CCOCC2)c1)c1cc2ccccc2o1 | – | – | – | – | – | – | · | ·
COc1cccc(-c2ccc([C@@H]3[C@@H](CO)N(C(C)=O)C34CN(C(C)=O)C4)cc2)c1 | · | · | – | · | · | · | · | ·
CC(=O)N1[C@@H]2Cn3c(cccc3=O)[C@H]1[C@@H](C(=O)N[C@H](C)c1ccccc1)[C@@H]2CO | · | · | – | · | · | · | · | ·
SMILES | DAGLB inh | SKN-1 block | Ecoli rRNA inh | MT1-MMP act inh | Cneo AK release | hiPSC survival | AID977621 | AID977628 | others
Cc1ccc(CSc2nnc3c(n2)OC2(Nc4ccccc4-3)C(=O)Nc3ccc(F)cc32)cc1 (stereo not drawn) | – | – | – | – | – | – | · | ·
CC1=C(C(=O)OCc2ccccc2)C(c2ccc(Br)cc2)NC(=O)N1CCCC(=O)O (stereo not drawn) | · | · | – | · | · | · | · | ·
O=C1NC(CCc2ccccc2)C(=O)N1Cc1cccc2ccccc12 (stereo not drawn) | – | – | -21 | – | · | – | – | ·
Cc1cc(C)c(C#N)c(N2CCN(c3ccccc3)CC2)n1 | – | – | -26.4 | – | – | – | · | · | HepG2 cytotox=–
O=C(COC(=O)Cc1ccccc1F)Nc1ccc(Cl)cn1 | – | – | -18 | – | – | – | – | ?
CCc1nnc(NC(=O)CSc2ncc(-c3ccccc3)[nH]2)s1 | – | – | -20 | – | – | – | – | –
O=C(C[C@@H]1C=C[C@@H](NC(=O)c2ccncc2)[C@@H](CO)O1)Nc1ccccc1 | · | · | – | · | · | · | · | ·
Cc1ccc(NC(=O)c2cccs2)cc1[N+](=O)[O-] | – | – | -28 | – | · | – | – | ·
O=C(O)Cn1c(SC2CCCCC2)nc2ccccc21 | – | – | · | – | – | – | · | ·
O=C1c2ccccc2CSc2c(O)cccc21 | · | – | -31 | – | – | – | – | –
C=CCn1c(-c2cccc(OC)c2OC)n[nH]c1=S | – | – | – | – | – | – | · | ·
O=C(c1ccccc1)c1ccc2nc(-c3ccc(NC(=O)c4ccccc4Br)cc3)[nH]c2c1 | – | – | -17 | – | – | – | · | –
CC(=O)c1ccc(S(=O)(=O)N2CCN(C(=O)C(=O)c3cccc(C(F)(F)F)c3)CC2)cc1 | · | · | – | · | · | · | · | ·
CCn1ccnc1CN1CCCC(C(=O)c2ccc3cc(OC)ccc3c2)C1 (stereo not drawn) | – | – | -33 | – | – | – | – | –
Cc1noc(C)c1NC(=O)N[C@@H]1CC[C@H](CC(=O)Nc2ccccc2)O[C@@H]1CO | · | · | – | · | – | · | · | ·
CNC(=O)c1ccc(Nc2nnc(-c3ccc(C(N)=O)cc3)c3ccccc23)cc1 | – | – | – | · | – | – | · | ·
C[C@H](CO)N1C[C@H](C)[C@@H](CN(C)C(=O)CCCN(C)C)OCCCC[C@H](C)Oc2ccc(NC(=O)Nc3cccc4ccccc34)cc2C1=O | · | · | – | · | – | · | – | ?
COc1ccc(C#Cc2ccc([C@H]3[C@@H](CO)N4CCCCN(C(=O)Nc5cccc(F)c5)C[C@H]34)cc2)cc1 | · | · | -48.2 | · | – | · | – | –

Source: PubChem
